Screening results as filed in PubChem.
PREPL inhibitor: PREPL enzyme inhibitors, primary screen, biochemical, fluorescence polarization | 0.68% of 320,000 active | recombinant PREPL, fluorescence polarization activity-based probe | inhibition, % at 5.96 µM | Prolyl endopeptidase-like (Homo sapiens), Q4J6C6; in the data active means inhibition above about 43%;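 further: 0% = enzyme with DMSO and 100% = wells lacking enzyme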
UCH37 inh: inhibitors of human UCH37 deubiquitinase, primary screen, biochemical, Ub-AMC cleavage, fluorescence; Ubiquitin carboxyl-terminal hydrolase isozyme L5 (Homo sapiens), Q9Y5K5; purified proteasome/UCH37; inhibition, % (concentration not given with the values); 0.33% of 330,000 active; AID 588478, 2011;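 active means mean inhibition over replicate wells above about 20%, limit read from the data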;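 further: 0% = compound-free wells with enzyme and 100% = wells lacking proteasome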
Target sequence (Q9Y5K5 whole entry, looked up): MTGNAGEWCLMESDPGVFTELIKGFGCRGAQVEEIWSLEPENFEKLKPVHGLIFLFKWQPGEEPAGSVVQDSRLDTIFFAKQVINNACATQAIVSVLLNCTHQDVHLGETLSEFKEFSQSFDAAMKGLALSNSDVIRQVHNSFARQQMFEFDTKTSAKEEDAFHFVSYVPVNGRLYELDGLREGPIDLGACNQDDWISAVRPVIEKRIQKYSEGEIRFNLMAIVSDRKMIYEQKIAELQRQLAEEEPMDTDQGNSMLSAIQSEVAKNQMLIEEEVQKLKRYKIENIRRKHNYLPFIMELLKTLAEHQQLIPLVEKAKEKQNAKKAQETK
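Schedule: 30 min plus 25 min, room temperature / Material: human UCH37 within purified proteasomes / Technique: AMC fluorescence intensity at 355/460 nm / Buffer or medium: pH 7.4 Tris-HCl (50 mM) with ovalbumin, ATP-MgCl2, DTT / Controls: wells without proteasome as full block, compound-free enzyme plus substrate as uninhibited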
UBC13 polyUb: UBC13 polyubiquitin chain formation inhibitors, primary screen, biochemical, TR-FRET, uHTS; Ubiquitin-conjugating enzyme E2 N (Homo sapiens), P61088; 0.47% of 330,000 active; inhibition, % at 20 µM; in the data active means inhibition above about 45%, passing the limit was not always enough
Target sequence (P61088 whole entry, looked up): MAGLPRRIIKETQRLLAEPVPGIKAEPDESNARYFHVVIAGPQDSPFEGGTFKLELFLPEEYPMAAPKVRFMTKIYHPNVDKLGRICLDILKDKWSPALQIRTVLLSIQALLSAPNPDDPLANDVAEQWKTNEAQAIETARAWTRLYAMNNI
Apaf-1 inh: inhibitors of human Apaf-1 apoptosome, primary screen, biochemical, DEVD-Rh110 fluorescence, uHTS. Apoptotic protease-activating factor 1 (Homo sapiens), O14727. inhibition, % at 20 µM. reconstituted apoptosome caspase-3 activity. AID 489030, 2010. 0.71% of 330,000 active; active means inhibition of at least 40% at 20 µM;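 further: plate controls were DMSO wells for no effect and DEVD-CHO caspase inhibitor wells for full effect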
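System: Apoptosome proteins | Medium: Hepes pH 7.5 with detergent and BSA | Also added: Cytochrome c trigger plus (Z-DEVD)2-Rh110 caspase-3 substrate | Incubation: 30 min compound preincubation, 50 min activation, room temperature | Detection: Rhodamine 110 fluorescence at Ex 480/Em 540 nm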
An asterisk follows results filed as active; i = inactive; / = no result given. Sampled rows, rich in hits. Any-hit rate of the full collection: about 1.5%.

SMILES	PREPL inhibitor	UCH37 inh	UBC13 polyUb	Apaf-1 inh
O=C(O)c1ccc(Nc2ccc([N+](=O)[O-])c3nonc23)cc1	/	24.0*	-401.7	4.2
N#CC(c1ccccc1)N(CCCCl)C(=O)c1ccccc1 (stereo not drawn)	2.3	20.8*	3.3	-21.4
COC(CNC(=O)C1CCN(C(=O)c2cc3oc(C)cc3n2Cc2c(F)cccc2Cl)CC1)OC	42.3	2.3	-1.4	-7.8
CCCCCCCCCCCCCCCC[N+](C)(C)CC	32.5	19.1	90.7*	87.5*
O=c1[nH]c(/C=C\c2cccs2)nc(O)c1[N+](=O)[O-]	0.7	20.7*	0.9	4.0
CCSCCC(NC1=CC(=O)CC(C)(C)C1)C(=O)O (stereo not drawn)	-3.5	-5.5	-4.6	48.7*
Cc1ccc(-n2nnnc2Sc2nc([N+](=O)[O-])nn2C)cc1C	18.7	20.1*	-2.2	-3.8
O=C(C[n+]1ccccc1)NN=Cc1ccccc1Cl	/	2.8	/	/
CCCN(CC(=O)Nc1ccccc1OC)C(=O)c1cc(S(=O)(=O)NCc2ccccc2)ccc1C	0.5	1.9	29.1	61.7*
CC(C)c1nc2c(s1)CCc1onc(-c3ccc(Cl)cc3)c1-2	9.1	24.1*	12.4	15.0
C#CCOCCOCCOCCNc1nc(N2CCOCC2)nc(N2CCN(C(=O)[C@H]([C@@H](C)CC)n3cc([C@@H](N)Cc4ccc(O)cc4)nn3)CC2)n1	5.5	1.9	14.6	-4.7
CCCCn1c2nc3ccccc3nc2c2c(=N)oc(C)nc21	/	-174.6	/	/
NC(=O)c1ccc(N=Cc2ccc([N+](=O)[O-])s2)cc1	3.6	61.7*	/	/
Cc1cc2ncc(Cl)nc2cc1C	6.9	-5.7	7.9	-13.8
Cc1cccc(OCCCn2c(=O)sc3ccccc32)c1	-6.4	0.7	10.6	5.5
CC(C(=O)O)N1C(=O)/C(=C/C=C/c2ccco2)SC1=S (stereo not drawn)	12.0	1.6	35.3	47.0*
CCOc1ccc(NC(=O)CSc2ncc(-c3ccc(F)cc3)n2Cc2ccco2)cc1	11.5	3.3	-2.2	20.4
Cc1ccc(NC(=O)c2cccc(Cl)c2)nc1	-3.1	3.2	-0.8	5.6
C#CCOCCOCCOCCNc1nc(N2CCN(C(=O)[C@H]([C@@H](C)CC)n3cc([C@@H](N)CO)nn3)CC2)nc(N2CCN(C(=O)[C@H](Cc3cc4ccccc4[nH]3)n3cc([C@@H](N)Cc4ccc(O)cc4)nn3)CC2)n1	48.8*	/	97.6*	56.6*
CC[n+]1c(/C=C/N(C)c2ccccc2)oc2ccc(F)cc21	3.3	24.3*	-18.3	28.0
CC(=NNC(=O)c1ccccc1O)C1C(=O)c2ccccc2C1=O	/	20.9*	/	/
O=c1[nH]c(/C=C\c2ccc(O)c(Cl)c2)nc(O)c1[N+](=O)[O-]	7.3	20.8*	-34.8	9.6
O=C(c1ccco1)[C@@H]1[C@@H]2C(=O)N(c3ccc(F)cc3)C(=O)[C@@H]2C2c3ccccc3C=CN21 (stereo partly drawn)	12.1	/	-13.5	82.5*
O=C(CC1(O)C(=O)c2ccccc2C1=O)c1ccccc1	1.7	1.2	-0.4	11.7
O=c1c(C=NNS(=O)(=O)c2ccccc2)coc2ccc(Cl)cc12	/	2.7	/	/
SMILES	PREPL inhibitor	UCH37 inh	UBC13 polyUb	Apaf-1 inh
CN(/C=C/C(=C\C=[N+](C)c1ccccc1)OCCCS(=O)(=O)[O-])c1ccccc1	3.0	20.1*	-19.6	-4.0
CCOc1ccc(C=NNC(=O)c2csc(C)c2C)c(OCC)c1	/	0.8	/	/
Cc1cccc(OCC(=O)Nc2ccc(C(=O)c3ccc(C(=O)O)cc3)cc2)c1	-7.4	34.7*	0.0	4.7
Cc1ccc(-n2nc3ccc(N)cc3n2)cc1	10.8	i	-13.3	82.3*
O=C(Nc1ccc(Cl)cc1)c1ccc2c(c1)S(=O)(=O)c1ccccc1C2=O	-4.5	27.5*	-7.7	-0.2
CC(C)c1ccc(C=NNC(=O)c2cccc(Cl)c2)cc1	/	3.4	/	/
O=C1c2ccccc2C(=O)C1(O)O	15.2	/	-51.7	68.0*
CCOC(=O)Oc1ccc2c(=O)c(Oc3cccc(C)c3)coc2c1	65.3*	-30.3	9.5	13.8
CCOCCOc1cc(NCc2ccccc2)c2ncn(C(C)C)c2c1	/	1.0	/	/
N#CCC(=O)NN=Cc1cn(Cc2ccccc2C#N)c2ccccc12	/	6.0	/	/
C=CCNC(=S)NNC(=O)c1ccc(OCCC)cc1	1.9	-3.0	2.5	-8.1
OCCNc1nc(Nc2ccccc2Cl)nc(N2CCCC2)n1	-2.0	3.3	9.1	0.3
COc1cc(C2C(C(=O)c3ccc(C)o3)=C(O)C(=O)N2CCCn2ccnc2)cc(OC)c1OC (stereo not drawn)	4.9	4.4	-44.8	12.4
CC(=NOCc1ccccc1C#N)c1cc2ccccc2o1	/	-0.8	/	/
O=C(O)COc1ccccc1C=NNc1ccc(S(=O)(=O)N2CCOCC2)cc1[N+](=O)[O-]	/	23.0*	/	/
CCOc1ccc(-n2nc3cc(C)c(N)cc3n2)cc1	3.8	-422.2	-3.3	25.6
Cc1cc(C)cc(N=Cc2ccc([N+](=O)[O-])s2)c1	-8.9	10.4	-8.4	18.4
COc1ccc(C2/C(=C(/O)c3ccc4c(c3)CC(C)O4)C(=O)C(=O)N2CCCN2CCOCC2)cc1 (stereo not drawn)	-3.0	21.1*	-3.0	6.2
COc1cc(C=NNC(=O)c2ccc(CN3C(=O)c4cccc5cccc3c45)cc2)cc(OC)c1O	/	-10.8	/	/
Nc1ccc(Nc2ccccc2N)cc1	94.4*	-2.5	-32.3	18.0
COCCN1C(=O)N[C@@H](c2ccccc2)[C@@H](C(=O)OC)[C@H]1C	3.6	21.5*	-0.9	-2.9
CN(C)c1ccc(C(C(=O)NCC2CCCO2)N(C(=O)c2snc(C(N)=O)c2N)c2ccccc2)cc1 (stereo not drawn)	-7.8	/	14.0	6.8
Cc1ccccc1Nc1cc2ccccc2c(=O)[nH]1	6.4	18.1	-52.9	95.8*
CC(C)(C)C(=O)ON=C(N)c1c(Cl)cccc1Cl	/	0.3	/	/
Cc1[nH]n(-c2ccccc2)c(=O)c1C(c1ccc(O)c([N+](=O)[O-])c1)c1c(C)[nH]n(-c2ccccc2)c1=O	-3.0	7.4	-188.3	87.2*
CCC(=O)c1ccc(OCC(=O)NCCC2=CCCCC2)c(OC)c1	8.2	1.2	-2.4	5.2
COc1ccc(NC(=O)[C@@H]2[C@@H]3C(=O)N(C4CCCCC4)C(=O)[C@@H]3C3c4ccccc4C=CN32)cc1 (stereo partly drawn)	18.1	10.9	-24.5	51.0*
Cc1cccc(OCC(=O)Nc2cc(C)on2)c1	10.9	33.6*	-0.3	-4.5
